Source: ChEMBL document CHEMBL4038328, “Structure-Guided Optimization of HIV Integrase Strand Transfer Inhibitors” (J Med Chem, 2017)
pEC50, pIC50: −log10 of the molar value.

What was measured:
[1] = Inhibition of HIV1 integrase 3' processing activity using 5'-end 32P labeled DNA substrate measured after 2 hrs by PAGE based phosphor imaging method; parameters: species or system Human immunodeficiency virus 1
Summary of the method: (§1)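 Gel-based assay, Mg2+ cofactor: 400 nM integrase with 20 nM DNA substrate 5′-32P-labeled on transferred strand in 50 mM MOPS pH 7.2, 7.5 mM MgCl2, 14 mM 2-mercaptoethanol, inhibitor or DMSO; 2 h at 37 °C. Stopped with formamide/SDS loading buffer; products resolved on 16% denaturing polyacrylamide gels, quantified by phosphorimaging.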

[2] = Inhibition of HIV1 integrase strand transfer activity using 5'-end 32P labeled DNA substrate measured after 2 hrs by PAGE based phosphor imaging method; parameters: species or system Human immunodeficiency virus 1; summary of the method: as §1
[3] = test system: Human immunodeficiency virus 1; experiment: Antiviral activity against VSV-G pseudotyped HIV1 harboring wild-type integrase infected in HOS cells pretreated […] for 3 hrs followed by viral infection measured after 48 hrs by luciferase reporter gene assay; type: functional, cell-based; settings: Human immunodeficiency virus 1, HOS
Summary of the method: (§2)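 Single-round luciferase HIV-1 vector (pNLNgoMIVR−ΔLUC carrying WT or mutant IN) was pseudotyped with VSV-g by calcium phosphate co-transfection of 293 cells, and supernatant was harvested after 48 h. HOS cells were seeded at 4000/well in DMEM with 5% FBS and 5% newborn calf serum. They were pretreated 3 h at 37 °C with 5–0.0001 μM (11 serial dilutions), then infected for 48 h. Luminescence was normalized to untreated cells, and EC50 came from nonlinear regression.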

[4] = test system: HOS; experiment: Cytotoxicity against HOS cells assessed as reduction in cell viability after 48 hrs by ATPLite luminescence assay; type: cell-based; settings: human, hos, 48 h
Summary of the method: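 HOS cells seeded at 4000 per well the day before, exposed to compounds over 250 to 0.05 μM at 37 °C for 48 h. ATP measured by luminescence after lysis and 20 min signal development at room temperature.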

[5] = test system: Human immunodeficiency virus 1; experiment: Selectivity ratio of EC50 for VSV-G pseudotyped HIV1 harboring integrase Y143R mutant infected in HOS cells to EC50 for VSV-G pseudotyped HIV1 harboring wild-type integrase infected in HOS cells; type: functional
Summary of the method: (§3)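 Fold change is the EC50 against the mutant-IN vector divided by the EC50 against the WT-IN vector. Both come from the single-round luciferase infectivity assay in HOS cells, with a 3 h compound pretreatment followed by 48 h infection.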

[6] = test system: Human immunodeficiency virus 1; experiment: Antiviral activity against VSV-G pseudotyped HIV1 harboring integrase G140S/Q148H double mutant infected in HOS cells pretreated […] for 3 hrs followed by viral infection measured after 48 hrs by luciferase reporter gene assay; type: functional, cell-based; settings: Human immunodeficiency virus 1, HOS; summary of the method: as §2
[7] = test system: Human immunodeficiency virus 1; experiment: Selectivity ratio of EC50 for VSV-G pseudotyped HIV1 harboring integrase N155H mutant infected in HOS cells to EC50 for VSV-G pseudotyped HIV1 harboring wild-type integrase infected in HOS cells; type: functional; summary of the method: as §3
[8] = test system: Human immunodeficiency virus 1; experiment: Antiviral activity against VSV-G pseudotyped HIV1 harboring integrase N155H mutant infected in HOS cells pretreated […] for 3 hrs followed by viral infection measured after 48 hrs by luciferase reporter gene assay; type: functional, cell-based; settings: Human immunodeficiency virus 1, HOS; summary of the method: as §2
[9] = test system: Human immunodeficiency virus 1; experiment: Antiviral activity against VSV-G pseudotyped HIV1 harboring integrase Y143R mutant infected in HOS cells pretreated […] for 3 hrs followed by viral infection measured after 48 hrs by luciferase reporter gene assay; type: functional, cell-based; settings: Human immunodeficiency virus 1, HOS; summary of the method: as §2
[10] = test system: Human immunodeficiency virus 1; experiment: Selectivity ratio of EC50 for VSV-G pseudotyped HIV1 harboring integrase G140S/Q148H mutant infected in HOS cells to EC50 for VSV-G pseudotyped HIV1 harboring wild-type integrase infected in HOS cells; type: functional; summary of the method: as §3

Row | Structure (SMILES) | pIC50 [1] | pIC50 [2] | pEC50 [3] | CC50 [4] | Ratio EC50 [5] | pEC50 [6] | Ratio EC50 [7] | pEC50 [8] | pEC50 [9] | Ratio EC50 [10]
1 | Nc1c(C(=O)NCc2ccc(F)cc2F)c(=O)n(O)c2nc(N3CCCCC3)ccc12 | < 3.48 | 4.27 | – | – | – | – | – | – | – | –
2 | COc1ccc2c(O)c(C(=O)NCc3ccc(F)cc3F)c(=O)n(O)c2n1 | 4.49 | 7.48 | 6.67 | 12000 nM | – | – | – | – | – | –
3 | CN(C)C(=O)CCc1cnc2c(c1)c(N)c(C(=O)NCc1ccc(F)cc1F)c(=O)n2O | – | 8.10 | 8.89 | > 250000 nM | 5 | 7.80 | 5 | 8.17 | 8.22 | 12
4 | Nc1c(C(=O)NCc2ccc(F)cc2F)c(=O)n(O)c2ncc(CCCC3CCCCC3)cc12 | 3.54 | – | 7.28 | 27400 nM | 2 | – | 3 | 6.84 | 6.95 | –
5 | CC(C)NC(=O)/C=C/c1cnc2c(c1)c(N)c(C(=O)NCc1ccc(F)cc1F)c(=O)n2O | – | 8.22 | 8.68 | > 250000 nM | 5 | 6.54 | 6 | 7.92 | 7.96 | 136
6 | CN(C)CCCc1cnc2c(c1)c(N)c(C(=O)NCc1ccc(F)cc1F)c(=O)n2O | 5.52 | 7.85 | 8.21 | 5000 nM | 1 | 7.49 | 5 | 7.54 | 8.15 | 5
7 | COC(=O)CNc1c(C(=O)NCc2ccc(F)cc2F)c(=O)n(O)c2nc(N3CCOCC3)ccc12 | < 3.48 | 5.21 | – | – | – | – | – | – | – | –
8 | Nc1c(C(=O)NCc2ccc(F)cc2F)c(=O)n(O)c2ncc(CCc3ccccc3)cc12 | 4.32 | 7.85 | 8.25 | 18000 nM | 1 | 6.85 | 4 | 7.68 | 8.26 | 25
9 | Nc1c(C(=O)NCc2ccc(F)cc2F)c(=O)n(O)c2nc(N3CCOCC3)ccc12 | < 3.48 | 4.27 | – | – | – | – | – | – | – | –
10 | Nc1c(C(=O)NCc2ccc(F)cc2F)c(=O)n(O)c2ncc(CCC(=O)O)cc12 | – | 8.40 | 8.72 | > 250000 nM | 3 | 6.71 | 5 | 8.00 | 8.31 | 103
11 | CC(C)NC(=O)CCc1cnc2c(c1)c(N)c(C(=O)NCc1ccc(F)cc1F)c(=O)n2O | – | 8.70 | 8.30 | > 250000 nM | 2 | 7.89 | 2 | 7.96 | 8.06 | 3
12 | COC(=O)CNc1c(C(=O)NCc2ccc(F)cc2F)c(=O)n(O)c2nc(OC)ccc12 | 4.70 | 7.38 | 7.49 | 12000 nM | 2 | – | 39 | 5.90 | 7.28 | –
